MrgX1 antag: antagonists of human MrgX1 receptor, primary screen, HEK293 cells, Fluo-4 calcium flux; AID 588676, 2011; hit rate 1.3% among 310,000; Mas-related G-protein coupled receptor member X1 (Homo sapiens), Q96LB2; B-score at 10 µM; BAM8-22 antagonism; stronger effect = lower value;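 active = calcium-response B-score plate-corrected more than 3 library SD below zero, starting fluorescence within 5 deviations, no agonist response on first addition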;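 note: peak minus trough fluorescence over baseline after final BAM8-22 challenge near maximal dose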
Target sequence (Q96LB2 whole entry, looked up): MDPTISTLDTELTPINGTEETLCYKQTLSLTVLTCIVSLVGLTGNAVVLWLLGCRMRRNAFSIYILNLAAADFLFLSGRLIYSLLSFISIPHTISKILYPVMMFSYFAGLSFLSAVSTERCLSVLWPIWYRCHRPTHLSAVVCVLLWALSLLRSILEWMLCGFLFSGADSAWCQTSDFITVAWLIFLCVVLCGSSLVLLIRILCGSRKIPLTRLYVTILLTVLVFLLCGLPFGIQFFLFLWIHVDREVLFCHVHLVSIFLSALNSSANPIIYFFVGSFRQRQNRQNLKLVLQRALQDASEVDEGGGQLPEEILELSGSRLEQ
MrgX1 ag: agonists of human MrgX1 receptor, primary screen, HEK293 cells, Fluo-4 calcium flux | hit rate 0.44% among 310,000 | Mas-related G-protein coupled receptor member X1 (Homo sapiens), Q96LB2 | B-score at 10 µM | AID 588627, 2011 | Fluo-4 calcium fluorescence, agonist mode; stronger effect = higher value;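 active = calcium response B-score plate-corrected fluorescence ratio at least 3 library SD, with starting fluorescence B-score inside 5 SD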
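Material – MrgX1-expressing HEK293 cells · Input – 15,000 cells seeded per well · Dosing – compound as first of three additions · Times – overnight seeding, then 1 h dark dye loading · Measured by – kinetic Fluo-4 NW fluorescence of intracellular calcium · Read-out – B-scored fluorescence response ratio · Benchmarks – positive and negative control wells on each plate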
RGS4 pot: RGS4 potentiators or activators, primary screen, cell-based, HEK293 M3R inducible RGS4, calcium flux; AID 463111, 2010; hit rate 0.92% among 310,000; B-score at 10 µM; carbachol calcium flux Fluo4; stronger effect = lower value;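 active = B-score of the integrated calcium signal more than 4 SD below the library mean, with starting fluorescence not abnormally high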;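 note: negative B-score means reduced calcium response which marks RGS4 activation or potentiation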
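Also added: carbachol at ECmax as muscarinic agonist stimulus; Assay system: HEK293 cells with stable M3R and inducible RGS4; Timing: overnight RGS4 induction, 30 min dye load 37 °C, 20 min compound RT; Measured by: Fluo4-AM (2 µM) calcium-flux fluorescence, kinetic read.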
MrgX1 PAM: positive allosteric modulators of MrgX1, primary screen, HEK293 cells, Fluo-4 calcium flux. Mas-related G-protein coupled receptor member X1 (Homo sapiens), Q96LB2. FDSS; stronger effect = higher value. B-score at 10 µM. hit rate 0.63% among 310,000;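 active = plate-corrected calcium response at least 3 library SD above typical, normal starting fluorescence, not activating the receptor alone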;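 note: compound read alongside a low EC10 to EC30 dose of BAM8-22 agonist; peak minus trough fluorescence over baseline measured at the second addition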
RGS4 inh: RGS4 inhibitors, primary screen, cell-based, HEK293 M3R inducible RGS4, calcium flux. Fluo-4 calcium flux; stronger effect = higher value; triggered by carbachol at its EC20. B-score at 10 µM. hit rate 0.45% among 310,000. AID 463165, 2010;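 active = B-score, a plate-corrected calcium signal, over three deviations above library mean, with baseline fluorescence within five deviations of library mean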;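 note: RGS4 expression induced by doxycycline in cells with stable M3 receptor; B-score is computed from the integrated fluorescence ratio over baseline after carbachol; higher B-score means a larger calcium signal and so more RGS4 inhibition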
Target sequence (P49798 whole entry, looked up): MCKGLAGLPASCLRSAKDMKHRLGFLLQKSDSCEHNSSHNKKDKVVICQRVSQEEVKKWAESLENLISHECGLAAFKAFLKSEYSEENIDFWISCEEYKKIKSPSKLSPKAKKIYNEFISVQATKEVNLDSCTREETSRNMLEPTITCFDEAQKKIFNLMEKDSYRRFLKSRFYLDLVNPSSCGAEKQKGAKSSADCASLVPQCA
MrgX1 ag confirm: MrgX1 receptor agonists, duplicate retest, confirmation, HEK293 cells, Fluo-4 calcium flux. shares compounds with MrgX1 ag. Fluo-4 calcium fluorescence, FDSS. activation, % at 10 µM. hit rate 78% among 600. AID 602412, 2012;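 active = calcium signal rise, corrected for plate position, at least 3 library SD high, with starting brightness within 5 such deviations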
MrgX1 allo conf: MrgX1 positive allosteric modulators, duplicate retest, confirmation, HEK293 cells, Fluo-4 calcium flux | shares compounds with MrgX1 PAM | Fluo-4 calcium fluorescence, FDSS | activation (ratio percentage), % at 10 µM | hit rate 13% among 1,200 | AID 602413, 2012;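 active = ratio at least 3 SD above the weak peptide control, stable starting fluorescence, no direct agonism earlier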;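 note: compound followed by low BAM8-22 agonist challenge near EC20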
HEK293 Ca flux: nonspecific calcium signal in parental HEK293, confirmation, counter-screen for MrgX1 antagonist project, parental HEK293 cells, Fluo-4 calcium flux | shares compounds with MrgX1 antag | Fluo-4 calcium fluorescence, FDSS | fluorescence ratio F(max-min)/F0 at 10 µM | hit rate 2% among 4,000 | AID 624111, 2012;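 active = duplicate-averaged calcium fluorescence ratio at least three times the standard deviation of buffer wells, a nonspecific response in parental cells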
HEK293 Ca counter: calcium response in parental HEK293 cells, primary screen, counter-screen for MrgX1 allosteric activator project, cell-based, Fluo-4 calcium flux, duplicate. shares compounds with MrgX1 antag. Fluo-4 fluorescence ratio; stronger effect = higher value. fluorescence ratio F(max-min)/F0 at 10 µM. hit rate 0.4% among 4,000. AID 624114, 2012;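 active = calcium fluorescence ratio, averaged over duplicates, at least 3 SD of the buffer-well ratio, meaning a nonspecific response in receptor-free cells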;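 note: untransfected parental HEK293 lacking MrgX1 used as counterscreen for MrgX1 allosteric activators; fluorescence change taken during the second addition on a kinetic imager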
HEK293 Ca cntr2: calcium response in parental HEK293 cells, primary screen, counter-screen for MrgX1 agonist project, cell-based, Fluo-4 calcium flux, duplicate, agonist mode; shares compounds with MrgX1 antag; Fluo-4 calcium fluorescence (FDSS); stronger effect = higher value; fluorescence ratio F(max-min)/F0 at 10 µM; hit rate 8.7% among 4,000; AID 624115, 2012;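 active = calcium fluorescence ratio at least three times the spread of buffer wells, meaning a non-specific response in parental cells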
Active calls of the source: *; i = inactive; x = no result given. Shown are actives, neighbours in structure and some others; about 3.5% of the full set was active somewhere.

SMILES | MrgX1 antag | MrgX1 ag | RGS4 pot | MrgX1 PAM | RGS4 inh | MrgX1 allo conf | HEK293 Ca flux | HEK293 Ca counter | HEK293 Ca cntr2 | others
O=C(O)c1c2c(nc3ccccc13)/C(=C/c1c(F)cccc1F)CCC2 | i | i | i | 8.2* | i | i | i | i | i
COc1cccc(C2(CSc3nnc(-c4cc(OC)c(OC)c(OC)c4)o3)OCCO2)c1 | i | i | i | i | i | x | x | x | x
Cc1cc(N2CCN(c3ccccc3)CC2)nc(N)n1 | i | 42.9* | i | i | i | x | i | i | i | MrgX1 ag confirm=252.5%*
CC(=O)Nc1ccc(S(=O)(=O)N(C)CC(=O)OCC(=O)N(C)c2ccccc2)cc1 | i | i | i | i | i | x | x | x | x
Cc1sc2ncnc(N3CCCCC3)c2c1C | i | i | i | 6.81* | i | i | i | i | i
CCCCOc1ccc(C(=O)CCN2CCCCC2)cc1 | i | i | i | 7.14* | i | i | i | i | i
O=C1CC(c2ccc(O)c(O)c2)Oc2c1ccc(O)c2O (stereo not drawn) | i | i | x | i | x | x | x | x | x
CCC(C)n1c(=N)c(C#N)cc2c(=O)n3ccccc3nc21 (stereo not drawn) | i | 26.5* | i | i | i | x | i | i | i | MrgX1 ag confirm=i
O=C(CCc1nnc(Cc2c[nH]c3ccccc23)o1)NC1CCCC1 | i | i | i | 16.2* | i | i | i | i | i
CCCCC1(C)NC(=O)c2c(C)sc(C(=O)OCC)c2N1 (stereo not drawn) | i | i | i | 8.33* | i | i | i | i | i
O=C(N/N=C/c1ccc(-c2ccccc2[N+](=O)[O-])o1)[C@H]1C[C@@H]1c1ccccc1 | i | i | i | i | i | x | x | x | x
S=C(NCCc1ccccn1)Nc1ccc(Cl)c(Cl)c1 | i | i | i | i | i | x | x | x | x
CC12CCC(=O)N1C(C(=O)OCc1c(Cl)cccc1Cl)CS2 (stereo not drawn) | i | i | i | 6.55* | i | i | i | i | i
CC(C)C(=O)Nc1cccc(C(=O)Nc2nccs2)c1 | i | i | i | i | i | x | x | x | x
CCN(CC)C(=O)C(=O)c1c(-c2ccccc2)[nH]c2ccccc12 | i | i | i | 14.6* | i | i | i | i | i
COc1nc(N)nc(NC23CC4CC(CC(C4)C2)C3)n1 | i | i | i | 14.9* | i | 22.1%* | i | i | i

Screening data from PubChem.
